Publication PMC3539145 (Scientific Reports, 2013)

How the values were obtained:
[1] = target: human thymidylate synthase (h-TS) (Homo sapiens, UniProt P04818); experiment: Human thymidylate synthase activity; format: biochemical
AC [2] = target: T1, AC (Mus musculus, UniProt Q9WV54); experiment: AC activity measured ex vivo in mouse tissues after i.p. injection; set-up: species or system mice; settings: for AC activity in mouse lungs and brain cortex: 10 or 30 mg-kg^−1 i.p., ex vivo 2 h after injection
T1 sequence (Q9WV54 19-394): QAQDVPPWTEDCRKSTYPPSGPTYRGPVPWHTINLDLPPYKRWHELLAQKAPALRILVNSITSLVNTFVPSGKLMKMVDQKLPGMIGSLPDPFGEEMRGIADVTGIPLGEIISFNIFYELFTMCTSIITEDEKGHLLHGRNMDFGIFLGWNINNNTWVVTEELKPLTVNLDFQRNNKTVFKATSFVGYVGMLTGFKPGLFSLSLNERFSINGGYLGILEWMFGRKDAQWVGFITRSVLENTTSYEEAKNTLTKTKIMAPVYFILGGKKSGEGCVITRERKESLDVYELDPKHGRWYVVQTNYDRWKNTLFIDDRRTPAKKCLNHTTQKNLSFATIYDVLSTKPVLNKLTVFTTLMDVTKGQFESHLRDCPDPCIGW
Outline: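 Male Swiss Webster mice (20–35 g) received test compound at 10 or 30 mg-kg−1 i.p. (1 ml-kg−1) in 15% polyethylene glycol/15% Tween-80/70% saline. Mice were killed by cervical dislocation 2 h after dosing. Lungs and brain cortex were frozen in liquid nitrogen and stored at −80°C. AC activity was measured ex vivo. Data are mean ± s.e.m., n = 6.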

SW403 cells [3] = experiment: Ceramide levels in SW403 cells; format: cell-based, human; settings: 3 μM, 3 h
Outline: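 SW403 human colon adenocarcinoma cells are grown in DMEM with 10% FBS at 37°C and 5% CO2. They are treated with test compound at 3 µM, or with vehicle (0.1% DMSO in DMEM), for 3 h. Ceramide species, including d18:1/14:0, 16:0 and 18:0, are identified and quantified by LC/MS. Values are compared with vehicle by one-way ANOVA with Tukey's test.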

SW403 cells [4] = experiment: SW403 cell viability; format: cell-based, human; settings: for interaction with taxol on SW403 cell viability / interaction with 5-FU on SW403 cell viability: isobolographic analyses; for interaction with 5-FU on SW403 cell viability: 5-FU 0.3 µM; for change in SW403 cell viability: single treatment, 3 μM, 3 h
Outline: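 SW403 cells (2×10^5) are seeded the day before and treated in serum-free DMEM with test compound (0.1–100 µM) plus a partner drug (for 5-FU, 0.3 µM). Additions are repeated every 24 h over 72 h. Viability is read by Trypan blue exclusion on a hemocytometer. Interaction is assessed isobolographically, comparing experimental EC50 with the theoretical EC50 from the isobole equation.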

[5] = tested on: AC-overexpressing HEK 293 cells; experiment: Cell viability of AC-overexpressing HEK 293 cells; format: cell-based, human
Outline: (§1)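 Native HEK 293 cells and HEK 293 cells transfected with V5/His-tagged rat AC (pEF6 vector) and selected with G418 (0.3 mg/mL) are exposed to graded test-compound concentrations added in DMSO (final 0.1%). Cells are harvested, spun at 800xg for 10 min and resuspended in PBS. They are mixed 1:1 with 0.4% Trypan blue for 1 min, and viable cells are counted on a hemocytometer. Mean ± s.e.m., n = 4.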

AC [6] = target: T2, AC (Homo sapiens, UniProt Q13510); experiment: AC activity in lysates of treated intact LNCaP cells; format: cell-based; settings: 0.3–10 µM for 3 h; 3 µM for various time intervals
T2 sequence (Q13510 22-395): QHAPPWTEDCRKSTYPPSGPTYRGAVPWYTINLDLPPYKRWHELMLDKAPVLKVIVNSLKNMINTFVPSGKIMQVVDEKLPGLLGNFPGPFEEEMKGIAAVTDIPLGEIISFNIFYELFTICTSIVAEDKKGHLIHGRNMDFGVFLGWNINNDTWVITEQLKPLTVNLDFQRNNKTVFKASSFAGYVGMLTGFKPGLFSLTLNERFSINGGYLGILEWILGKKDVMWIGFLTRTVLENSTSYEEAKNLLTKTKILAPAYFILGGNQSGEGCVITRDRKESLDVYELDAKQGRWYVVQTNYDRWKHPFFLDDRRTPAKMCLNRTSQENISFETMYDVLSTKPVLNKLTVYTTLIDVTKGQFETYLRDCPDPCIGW

AC [7] = target: T2, AC; experiment: AC activity in lysates of treated intact SW403 cells; format: cell-based
Outline: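 Intact cells were exposed to test compound at 0.3–10 µM, with AC activity read 3 h later in cell lysates. A time course used 3 µM over various intervals. Vehicle was 0.1% DMSO in DMEM. SW403 cells were grown in DMEM with 10% FBS at 37°C, 5% CO2. Data are mean ± s.e.m., n = 3–6, each assay in duplicate.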

HEK 293 cells = experiment: Cell viability of native HEK 293 cells; format: cell-based, human
Outline: as §1

[8] = tested on: mouse tissues (lungs and cerebral cortex); experiment: Ceramide levels in mouse tissues after i.p. injection; format: in vivo; settings: mice, 10 or 30 mg-kg^−1 i.p., lungs and brain cortex, 2 h
Outline: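 Male Swiss Webster mice (20–35 g) receive test compound i.p. (10 or 30 mg-kg−1; 1 ml-kg−1) in 15% PEG, 15% Tween-80 and 70% saline, or vehicle alone. They are killed by cervical dislocation 2 h later. Lungs and cerebral cortex are snap-frozen in liquid nitrogen, stored at −80°C, and ceramide is measured by LC/MS. Mean ± s.e.m., n = 6.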

AC [9] = settings: read-out: AC IC50; in vitro, in keratinocytes; cited from earlier work
[10] = Homo sapiens, HEK293, 24 h, read-out: EC50 (cell death / cell viability)

human thymidylate synthase (h-TS), sequence (P04818 whole entry): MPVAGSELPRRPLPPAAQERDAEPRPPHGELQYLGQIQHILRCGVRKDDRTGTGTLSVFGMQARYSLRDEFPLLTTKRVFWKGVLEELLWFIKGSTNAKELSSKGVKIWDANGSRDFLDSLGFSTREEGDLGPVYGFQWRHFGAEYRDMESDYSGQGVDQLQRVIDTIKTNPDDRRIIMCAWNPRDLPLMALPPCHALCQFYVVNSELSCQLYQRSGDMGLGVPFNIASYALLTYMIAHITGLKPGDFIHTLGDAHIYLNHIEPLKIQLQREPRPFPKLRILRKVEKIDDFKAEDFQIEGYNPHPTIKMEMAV

Compound: CCCCCCNC(=O)n1ccc(=O)[nH]c1=O [ARN080, N-hexyl-2,4-dioxo-pyrimidine-1-carboxamide]
- IC50 [1]: 196 ± 27 µM
- AC activity in mouse lungs and brain cortex (AC [2]; mice): substantially reduced
- ED50 (AC [2]; mouse, ip, 2 h, read-out: median inhibitory dose, ID50 (AC activity in vivo)): ~10 mg/kg
- ceramide levels in SW403 cells (SW403 cells [3]): increased ceramide levels
- interaction with taxol on SW403 cell viability (SW403 cells [4]): Super-additive effects
- interaction with 5-FU on SW403 cell viability (SW403 cells [4]): acted synergistically
- change in SW403 cell viability (SW403 cells [4]): did not result in any statistically detectable change

Compound: CCCCCCNC(=O)n1cc(C)c(=O)[nH]c1=O [ARN081, N-hexyl-5-methyl-2,4-dioxo-pyrimidine-1-carboxamide]
- IC50 [1]: 762 ± 123 µM

Compound: CCCCCCNC(=O)n1cc(Cl)c(=O)[nH]c1=O [ARN082, 5-chloro-N-hexyl-2,4-dioxo-pyrimidine-1-carboxamide]
- IC50 [1]: 496 ± 82 µM

Compound: CCCCCCNC(=O)n1cc(C(F)(F)F)c(=O)[nH]c1=O [ARN398, 5-trifluoromethyl-N-hexyl-2,4-dioxo-pyrimidine-1-carboxamide]
- IC50 [1]: 1340 ± 268 µM
- ceramide levels in SW403 cells (SW403 cells [3]): increased ceramide levels
- interaction with taxol on SW403 cell viability (SW403 cells [4]): Super-additive effects
- interaction with 5-FU on SW403 cell viability (SW403 cells [4]): acted synergistically
- change in SW403 cell viability (SW403 cells [4]): did not result in any statistically detectable change

Compound: CCCCCCNC(=O)n1cc(F)c(=O)[nH]c1=O [Carmofur, 1-hexylcarbamoyl-5-fluorouracil]
- EC50 in AC-overexpressing cells relative to native cells ([5]; HEK 293-AC vs native HEK 293, 24 h): 50 fold
- EC50 [5, 10]: 66 µM
- AC activity in LNCaP cells (AC [6]): inhibits AC
- IC50 [1]: 1210 ± 190 µM
- AC activity in mouse lungs and brain cortex (AC [2]; mice): dose-dependent inhibition
- AC activity in SW403 cells (AC [7]; 0.3–10 µM for 3 h, 3 µM for various time intervals): concentration- and time-dependent reduction
- EC50 (HEK 293 cells; [10]): 1.4 µM
- tissue ceramide content [8]: increases in tissue ceramide content

Compound: O=c1[nH]cc(F)c(=O)[nH]1 [Compound 5-FU, 5-fluorouracil, reference compound]
- AC activity in mouse tissue (AC [2]; mice, 30 mg-kg^−1 i.p., 2 h, lungs (Figure 3A)): no statistically detectable effect
- AC activity in SW403 cells (AC [7]; 3 μM, 3 h): did not cause any detectable changes
- ceramide levels in SW403 cells (SW403 cells [3]): did not cause any detectable changes

Compound: CCCCCCCCCCCCCC(=O)N[C@H](CO)[C@H](O)c1ccc([N+](=O)[O-])cc1 [Compound B13, (1R, 2R)-2-(N-tetradecanoylamino)-1-(4-nitrophenyl)-1,3-propanediol]
- IC50 (AC [9]): ~10 µM

Compound: CCCC[C@@H](C)[C@@H](OC(=O)C[C@@H](CC(=O)O)C(=O)O)[C@H](C[C@@H](C)C[C@H](O)CCCC[C@@H](O)C[C@H](O)[C@H](C)N)OC(=O)C[C@@H](CC(=O)O)C(=O)O [FB1, fumonisin B1]
- effect of FB1 on carmofur induced cell death (HEK 293 cells; HEK 293 cells, combination of carmofur plus FB1, Trypan blue): does not decrease carmofur induced cell death
